# Experimental data from ChEMBL document CHEMBL1125337, “Synthesis and antibacterial activity of a series of basic amides of teicoplanin and deglucoteicoplanin with polyamines” (J Med Chem, 1992).
# What was measured:
# [1] = test system: Staphylococcus haemolyticus; experiment: Minimum inhibitory concentration against Staphylococcus haemolyticus L 602; format: functional
# How it was run: (§1)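 MIC (µg/mL) by microbroth dilution in Iso-Sensitest broth; final inoculum 10^4 cfu/mL; 24 h at 37 °C in air.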
# [2] = test system: Streptococcus pyogenes; experiment: Efficacy of compound administered perorally against Streptococcus pyogenes L 49 Septicemia in mouse; format: functional; conditions: po
# How it was run: (§2)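 Mice were infected intraperitoneally with about 10^5 Strep. pyogenes L 49 cells, about 100 times the 50% lethal dose. Groups of 5–8 mice were treated once right after challenge, by the route stated in the line. ED50 (mg/kg) was derived from percentage survival at each dose on day 7 (Spearman-Kärber).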
# [3] = test system: Staphylococcus epidermidis; experiment: Minimum inhibitory concentration against Staphylococcus epidermidis ATCC 12228; format: functional; how it was run: as §1
# [4] = test system: Streptococcus pyogenes; experiment: Efficacy of compound administered subcutaneously against Streptococcus pyogenes L 49 Septicemia in mouse; format: functional; conditions: sc; how it was run: as §2
# [5] = test system: Streptococcus pneumoniae; experiment: Minimum inhibitory concentration against Streptococcus pneumoniae L 44; format: functional
# How it was run: (§3)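 MIC (µg/mL) by microbroth dilution in Todd-Hewitt broth, final inoculum 10^4 cfu/mL, incubated 24 h at 37 °C in air.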
# [6] = Association constant to Ac2-L-Lys-D-Ala-D-Ala determined at pH 9; Value ranges from (9.5E4-3.5E5)
# [7] = test system: Enterococcus faecalis; experiment: Minimum inhibitory concentration against Enterococcus faecalis ATCC 7080; format: functional
# How it was run: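 Microbroth dilution MIC (µg/mL), final inoculum 10^4 cfu/mL, incubated 24 h at 37 °C in air.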
# [8] = test system: Staphylococcus aureus; experiment: Minimum inhibitory concentration against Staphylococcus aureus L 165; format: functional; how it was run: as §1
# [9] = test system: Streptococcus pyogenes; experiment: Minimum inhibitory concentration against Streptococcus pyogenes L 49; format: functional; how it was run: as §3
Structure (SMILES),MIC [3] [µg/mL],MIC [5] [µg/mL],Ka [6] [M⁻¹],MIC [7] [µg/mL],MIC [8] [µg/mL],MIC [9] [µg/mL],MIC [1] [µg/mL],ED50 [2] [mg/kg],ED50 [4] [mg/kg]
CC(=O)N[C@@H]1[C@H](O[C@@H]2c3ccc(c(Cl)c3)Oc3cc4cc(c3O[C@@H]3O[C@@H](CO)[C@@H](O)[C@H](O)[C@@H]3NC(=O)CCCCCCC(C)C)Oc3ccc(cc3Cl)C[C@H]3NC(=O)[C@H](N)c5ccc(O)c(c5)Oc5cc(O)cc(c5)[C@H](NC3=O)C(=O)N[C@H]4C(=O)N[C@H]3C(=O)N[C@@H]2C(=O)N[C@H](C(=O)O)c2cc(O)cc(O[C@H]4O[C@H](CO)[C@@H](O)[C@@H](O)[C@@H]4O)c2-c2cc3ccc2O)O[C@@H](CO)[C@@H](O)[C@@H]1O,0.125,0.063,–,0.125,0.125,0.063,8,> 170,0.12
CC(=O)N[C@@H]1[C@H](O[C@@H]2c3ccc(c(Cl)c3)Oc3cc4cc(c3O[C@@H]3O[C@@H](CO)[C@@H](O)[C@H](O)[C@@H]3NC(=O)CCCCCCC(C)C)Oc3ccc(cc3Cl)C[C@H]3NC(=O)[C@H](N)c5ccc(O)c(c5)Oc5cc(O)cc(c5)[C@H](NC3=O)C(=O)N[C@H]4C(=O)N[C@H]3C(=O)N[C@@H]2C(=O)N[C@H](C(=O)NCCNCCCNCCN)c2cc(O)cc(O[C@H]4O[C@H](CO)[C@@H](O)[C@@H](O)[C@@H]4O)c2-c2cc3ccc2O)O[C@@H](CO)[C@@H](O)[C@@H]1O,0.063,0.125,350000,0.125,0.125,0.063,0.125,–,–
CC(=O)N[C@@H]1[C@H](O[C@@H]2c3ccc(c(Cl)c3)Oc3cc4cc(c3O[C@@H]3O[C@@H](CO)[C@@H](O)[C@H](O)[C@@H]3NC(=O)CCCCCCC(C)C)Oc3ccc(cc3Cl)C[C@H]3NC(=O)[C@H](N)c5ccc(O)c(c5)Oc5cc(O)cc(c5)[C@H](NC3=O)C(=O)N[C@H]4C(=O)N[C@H]3C(=O)N[C@@H]2C(=O)N[C@H](C(=O)NCCCNCCCNCCCN)c2cc(O)cc(O[C@H]4O[C@H](CO)[C@@H](O)[C@@H](O)[C@@H]4O)c2-c2cc3ccc2O)O[C@@H](CO)[C@@H](O)[C@@H]1O,0.063,0.125,350000,0.125,0.125,0.063,0.125,80,0.06

# Continued, in another order:
MIC [3] [µg/mL],MIC [5] [µg/mL],Ka [6] [M⁻¹],MIC [7] [µg/mL],MIC [8] [µg/mL],MIC [9] [µg/mL],Structure (SMILES),MIC [1] [µg/mL],ED50 [2] [mg/kg],ED50 [4] [mg/kg]
0.063,0.125,350000,0.125,0.25,0.063,CC(=O)N[C@@H]1[C@H](O[C@@H]2c3ccc(c(Cl)c3)Oc3cc4cc(c3O[C@@H]3O[C@@H](CO)[C@@H](O)[C@H](O)[C@@H]3NC(=O)CCCCCCC(C)C)Oc3ccc(cc3Cl)C[C@H]3NC(=O)[C@H](N)c5ccc(O)c(c5)Oc5cc(O)cc(c5)[C@H](NC3=O)C(=O)N[C@H]4C(=O)N[C@H]3C(=O)N[C@@H]2C(=O)N[C@H](C(=O)NCCCN2CCCCN(CCCN)CCCC2)c2cc(O)cc(O[C@H]4O[C@H](CO)[C@@H](O)[C@@H](O)[C@@H]4O)c2-c2cc3ccc2O)O[C@@H](CO)[C@@H](O)[C@@H]1O,0.125,60,0.06
0.063,0.125,350000,0.125,0.125,0.063,CC(=O)N[C@@H]1[C@H](O[C@@H]2c3ccc(c(Cl)c3)Oc3cc4cc(c3O[C@@H]3O[C@@H](CO)[C@@H](O)[C@H](O)[C@@H]3NC(=O)CCCCCCC(C)C)Oc3ccc(cc3Cl)C[C@H]3NC(=O)[C@H](N)c5ccc(O)c(c5)Oc5cc(O)cc(c5)[C@H](NC3=O)C(=O)N[C@H]4C(=O)N[C@H]3C(=O)N[C@@H]2C(=O)N[C@H](C(=O)NCCCN2CCCCNCCCC2)c2cc(O)cc(O[C@H]4O[C@H](CO)[C@@H](O)[C@@H](O)[C@@H]4O)c2-c2cc3ccc2O)O[C@@H](CO)[C@@H](O)[C@@H]1O,0.125,90,0.08
0.063,0.125,350000,0.125,0.125,0.063,CC(=O)N[C@@H]1[C@H](O[C@@H]2c3ccc(c(Cl)c3)Oc3cc4cc(c3O[C@@H]3O[C@@H](CO)[C@@H](O)[C@H](O)[C@@H]3NC(=O)CCCCCCC(C)C)Oc3ccc(cc3Cl)C[C@H]3NC(=O)[C@H](N)c5ccc(O)c(c5)Oc5cc(O)cc(c5)[C@H](NC3=O)C(=O)N[C@H]4C(=O)N[C@H]3C(=O)N[C@@H]2C(=O)N[C@H](C(=O)N2CCCCN(CCCN(C)C)CCCC2)c2cc(O)cc(O[C@H]4O[C@H](CO)[C@@H](O)[C@@H](O)[C@@H]4O)c2-c2cc3ccc2O)O[C@@H](CO)[C@@H](O)[C@@H]1O,0.5,–,–
